Measurements from ChEMBL document CHEMBL3817726, “Chemically Diverse Group I p21-Activated Kinase (PAK) Inhibitors Impart Acute Cardiovascular Toxicity with a Narrow Therapeutic Window” (J Med Chem, 2016).
Converted amounts (≈) assume the structure as drawn.

What was measured:
[1] = Cmax associated with acute adverse effect in mouse at 100 mg/kg, ip; assay type: ADME, organism-based; design: dose 100 mg/kg, route intraperitoneal; details: in vivo
Procedure, shortened: (§1)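 Mouse tolerability studies tested multiple doses, given orally or intraperitoneally. Plasma drug concentrations were measured, including at a 15 min time point. The minimum concentration associated with adverse clinical signs or death was taken as the adverse Cmax and was converted to an unbound value.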

[2] = molecular target: Serine/threonine-protein kinase PAK 1 (Homo sapiens, UniProt Q13153); experiment: Inhibition of human recombinant N-terminal 6-His-tagged PAK1 kinase domain (249 to 545 residues) expressed in Escherichia coli BL21(DE3) assessed as phosphorylation of coumarin labeled FRET peptide substrate at Ser/Thr19 preincubated for 10 mins followed by ATP addition measured after 60 mins by Z'-LYTE assay
[3] = test system: Mus musculus; experiment: fCmax associated with acute adverse effect in mouse at 100 mg/kg, ip; assay type: ADME, organism-based; details: in vivo
Procedure, shortened: (§2)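 Mouse tolerability studies at multiple doses, oral or intraperitoneal. Minimum unbound plasma concentration associated with adverse effects (total Cmax converted to unbound) compared with IC50 for inhibition of MEK1 S298 phosphorylation in cells.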

[4] = Fraction unbound in mouse plasma at 100 mg/kg, ip; assay type: ADME, organism-based
[5] = molecular target: Serine/threonine-protein kinase PAK 2 (Homo sapiens, UniProt Q13177); experiment: Inhibition of human recombinant PAK2 assessed as phosphorylation of coumarin labeled FRET peptide substrate at Ser/Thr19 preincubated for 10 mins followed by ATP addition measured after 60 mins by Z'-LYTE assay
[6] = molecular target: Serine/threonine-protein kinase PAK 1/PAK 2 (Homo sapiens, UniProt Q13177+Q13153); experiment: Inhibition of PAK1/2 in human EBC1 cells assessed as phosphorylation of MEK1 at serine 298 after 2 hrs by HTRF assay; assay type: cell-based
[7] = test system: Mus musculus; experiment: Toxicity in mouse at 100 mg/kg, ip; assay type: organism-based; details: in vivo
[8] = Ratio of fCmax associated with acute adverse effect in mouse at 100 mg/kg, ip to IC50 for PAK1/2-mediated phosphorylation of MEK1 at serine 298 in human EBC1 cells
[9] = test system: Mus musculus; experiment: fCmax associated with acute adverse effect in mouse at 25 mg/kg, ip; assay type: ADME, organism-based; details: in vivo; procedure, shortened: as §2
[10] = Ratio of fCmax associated with acute adverse effect in mouse at 25 mg/kg, ip to IC50 for PAK1/2-mediated phosphorylation of MEK1 at serine 298 in human EBC1 cells
[11] = Fraction unbound in mouse plasma at 25 mg/kg, ip; assay type: ADME, organism-based
[12] = Cmax associated with acute adverse effect in mouse at 50 mg/kg, ip; assay type: ADME, organism-based; design: dose 50 mg/kg, route intraperitoneal; details: in vivo; procedure, shortened: as §1
[13] = Cmax associated with acute adverse effect in mouse at 50 to 100 mg/kg, ip; assay type: ADME, organism-based; details: in vivo; procedure, shortened: as §1
[14] = test system: Mus musculus; experiment: fCmax associated with acute adverse effect in mouse at 50 to 100 mg/kg, ip; assay type: ADME, organism-based; details: in vivo; procedure, shortened: as §2
[15] = Ratio of fCmax associated with acute adverse effect in mouse at 50 to 100 mg/kg, ip to IC50 for PAK1/2-mediated phosphorylation of MEK1 at serine 298 in human EBC1 cells; procedure, shortened: as §2
[16] = Fraction unbound in mouse plasma at 50 to 100 mg/kg, ip; assay type: ADME, organism-based
[17] = Ratio of fCmax associated with acute adverse effect in mouse at 100 to 200 mg/kg, ip to IC50 for PAK1/2-mediated phosphorylation of MEK1 at serine 298 in human EBC1 cells
[18] = Fraction unbound in mouse plasma at 100 to 200 mg/kg, ip; assay type: ADME, organism-based
[19] = test system: Mus musculus; experiment: fCmax associated with acute adverse effect in mouse at 100 to 200 mg/kg, ip; assay type: ADME, organism-based; details: in vivo; procedure, shortened: as §2
[20] = Cmax associated with acute adverse effect in mouse at 100 to 200 mg/kg, ip; assay type: ADME, organism-based; details: in vivo; procedure, shortened: as §1
[21] = test system: Mus musculus; experiment: Toxicity in mouse assessed as mortality at 12.5 mg/kg, po after 0.5 hrs; assay type: organism-based; details: in vivo
Procedure, shortened: (§3)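 Mouse tolerability study at multiple oral doses, with lethality and clinical signs monitored after dosing. Plasma drug concentrations were measured, and the minimum unbound concentration linked to adverse effects was compared with the cellular pMEK S298 IC₅₀.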

[22] = Apparent permeability across apical to basolateral side in MDCK cells at 10 uM after 60 mins; assay type: ADME, cell-based, Canis lupus familiaris; details: dog
[23] = species: Homo sapiens; experiment: Selectivity for human recombinant N-terminal 6-His-tagged PAK1 kinase domain (249 to 545 residues) over LCK (unknown origin)
[24] = Ratio of fCmax associated with acute adverse effect in mouse at 12.5 to 25 mg/kg, po to IC50 for PAK1/2-mediated phosphorylation of MEK1 at serine 298 in human EBC1 cells
Procedure, shortened: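 Mice were dosed at multiple levels, orally or intraperitoneally, and monitored for acute adverse signs. The minimum unbound plasma Cmax associated with adverse effects was converted from total drug concentration and compared with the cellular IC50 for phospho-MEK1 S298 inhibition.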

[25] = Fraction unbound in mouse plasma at 12.5 to 25 mg/kg, po; assay type: ADME, organism-based
[26] = test system: Mus musculus; experiment: Toxicity in mouse assessed as mortality at 25 mg/kg, po after 2 hrs; assay type: organism-based; details: in vivo; procedure, shortened: as §3
[27] = Plasma concentration in mouse at 25 mg/kg, po at 0.25 hrs
[28] = Lipophilicity, log D of the compound at pH 7.4; assay type: physicochemical; details: buffer
[29] = Plasma concentration in mouse at 25 mg/kg, po at 15 mins; assay type: ADME, organism-based
[30] = test system: Mus musculus; experiment: Toxicity in mouse assessed as mortality at 12.5 mg/kg, po after 0.25 hrs; assay type: organism-based; details: in vivo
[31] = Plasma concentration in mouse at 12.5 mg/kg, po at 0.5 hrs; assay type: ADME, organism-based
[32] = Efflux ratio of permeability across basolateral to apical side over apical to basolateral side in MDCK cells at 10 uM after 60 mins; assay type: ADME, cell-based, Canis lupus familiaris; details: dog
[33] = test system: Mus musculus; experiment: fCmax associated with acute adverse effect in mouse at 12.5 to 25 mg/kg, po; assay type: ADME, organism-based; details: in vivo; procedure, shortened: as §2
[34] = test system: Plasma; experiment: Unbound drug concentration in mouse plasma at 25 mg/kg, po at 0.25 hrs; details: in vivo
[35] = Cmax associated with acute adverse effect in mouse at 12.5 to 25 mg/kg, po; assay type: ADME, organism-based; details: in vivo; procedure, shortened: as §1
[36] = Kinetic solubility of the compound at pH 7.4; assay type: physicochemical; details: buffer, read-out: Kinetic_solubility

Chain of Serine/threonine-protein kinase PAK 1 (Q13153 whole entry, the tested form may be a part): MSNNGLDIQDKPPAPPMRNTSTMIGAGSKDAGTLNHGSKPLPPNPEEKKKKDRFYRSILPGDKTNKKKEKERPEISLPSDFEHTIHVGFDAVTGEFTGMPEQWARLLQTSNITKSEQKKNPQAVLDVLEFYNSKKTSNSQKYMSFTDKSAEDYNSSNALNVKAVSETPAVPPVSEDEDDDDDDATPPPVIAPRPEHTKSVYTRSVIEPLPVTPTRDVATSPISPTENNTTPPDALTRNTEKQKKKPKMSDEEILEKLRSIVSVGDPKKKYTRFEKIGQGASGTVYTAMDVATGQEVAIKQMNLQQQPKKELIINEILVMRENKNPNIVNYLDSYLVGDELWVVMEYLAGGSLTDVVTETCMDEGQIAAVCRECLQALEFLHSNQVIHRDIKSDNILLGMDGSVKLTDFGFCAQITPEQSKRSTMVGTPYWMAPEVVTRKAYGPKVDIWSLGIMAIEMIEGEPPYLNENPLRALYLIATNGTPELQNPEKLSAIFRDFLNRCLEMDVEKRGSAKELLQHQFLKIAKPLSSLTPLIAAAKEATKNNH
Chain of Serine/threonine-protein kinase PAK 2 (Q13177 whole entry): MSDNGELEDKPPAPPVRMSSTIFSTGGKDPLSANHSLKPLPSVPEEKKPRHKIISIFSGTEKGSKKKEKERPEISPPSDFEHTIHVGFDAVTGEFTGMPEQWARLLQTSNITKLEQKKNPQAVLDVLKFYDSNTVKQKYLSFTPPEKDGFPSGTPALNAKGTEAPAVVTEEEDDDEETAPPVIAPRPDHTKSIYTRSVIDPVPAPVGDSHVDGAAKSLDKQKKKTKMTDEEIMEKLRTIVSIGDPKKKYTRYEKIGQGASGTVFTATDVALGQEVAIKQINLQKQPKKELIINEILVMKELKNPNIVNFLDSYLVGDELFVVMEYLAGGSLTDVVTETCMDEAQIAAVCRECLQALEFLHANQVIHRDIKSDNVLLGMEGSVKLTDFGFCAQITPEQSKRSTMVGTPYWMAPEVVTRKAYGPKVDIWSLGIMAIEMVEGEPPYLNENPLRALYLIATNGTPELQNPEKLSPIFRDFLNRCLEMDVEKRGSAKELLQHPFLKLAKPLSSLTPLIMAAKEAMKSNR

With `CCc1cccn(-c2ccc(-c3cc4cnc(NC)nc4n(C[C@H]4CNCCO4)c3=O)c(Cl)c2)c1=O` as the molecule, how does the Cmax [1] read?
Its Cmax is 28000 nM.

And the Ki [2]?
The Ki was 11 nM.

And the fCmax [3]?
The fCmax was 0.76 µM.

And the fraction unbound [4]?
Its fraction unbound is 0.027.

And the Ki [5]?
Its Ki is 9.5 nM.

What about the IC50 [6] of the same molecule?
The IC50 was 240 nM.

And the Activity [7]?
The Activity was “Toxic”.

What about the Ratio [8] of the same molecule?
Its Ratio is 1.

Which results are given for `N[C@H]1CC[C@H](CNc2nccc(Nc3cc(C(F)(F)F)ccn3)n2)CC1`?
fCmax [9]: 1.6 µM; Ratio [10]: 1; fraction unbound [11]: 0.063; Cmax [12]: 26000 nM

With `Cc1nccn(-c2ccc(-c3cc4cnc(NC5COC5)nc4n(CC4CCNCC4(F)F)c3=O)c(Cl)c2)c1=O` (single isomer, unassigned) as the molecule, how does the Ki [2] read?
Its Ki is 5.2 nM.

And the Cmax [13]?
The Cmax was 12000 nM.

What about the Ki [5] of the same molecule?
Its Ki is 4.6 nM.

What about the IC50 [6] of the same molecule?
Its IC50 is 280 nM.

What about the fCmax [14] of the same molecule?
The fCmax was 0.89 µM.

And the Ratio [15]?
The Ratio was 1.

And the fraction unbound [16]?
The fraction unbound was 0.076.

Which Ratio [17] does the source give for `Cc1cncc(-c2ccc(-c3cc4cncnc4n(C[C@H]4CC[C@H](N)CC4)c3=O)c(Cl)c2)n1` here?
Its Ratio is 1.

What about the Ki [2] of the same molecule?
Its Ki is 372 nM.

And the fraction unbound [18]?
The fraction unbound was 0.104.

And the fCmax [19]?
Its fCmax is 6.1 µM.

What about the Ki [5] of the same molecule?
Its Ki is 940 nM.

What about the IC50 [6] of the same molecule?
Its IC50 is 6000 nM.

What about the Cmax [20] of the same molecule?
The Cmax was 59000 nM.

With `CNc1ncc2cc(-c3ccc(-n4cccc(C)c4=O)cc3Cl)c(=O)n(CCC3(F)CN(C)C3)c2n1` as the molecule, how does the Activity [21] read?
The Activity was “Toxic”.

And the Papp A→B at 1 h, 10 µM [22]?
Its Papp A→B at 1 h, 10 µM is 6.9 ×10⁻⁶ cm/s.

What about the Selectivity ratio [23] of the same molecule?
The Selectivity ratio was 57.

What about the Ki [2] of the same molecule?
The Ki was 0.95 nM.

And the Ratio [24]?
Its Ratio is 1.

What about the fraction unbound [25] of the same molecule?
The fraction unbound was 0.032.

What about the Activity [26] of the same molecule?
Its Activity is “Toxic”.

What about the concentration at 0.25 h [27] of the same molecule?
The concentration at 0.25 h was 2240 nM.

And the Ki [5]?
Its Ki is 2 nM.

What about the logD [28] of the same molecule?
The logD was 1.8.

What about the IC50 [6] of the same molecule?
Its IC50 is 33 nM.

And the concentration at 0.25 h [29]?
Its concentration at 0.25 h is 2800 nM.

And the Activity [30]?
The Activity was “Toxic”.

And the concentration at 0.5 h [31]?
The concentration at 0.5 h was 1890 nM.

What about the efflux ratio at 1 h, 10 µM [32] of the same molecule?
The efflux ratio at 1 h, 10 µM was 2.

What about the fCmax [33] of the same molecule?
Its fCmax is 0.088 µM.

What about the “Cp(f)” value [34] of the same molecule?
The value was 88 nM.

What about the Cmax [35] of the same molecule?
Its Cmax is 2800 nM.

What about the solubility kinetic [36] of the same molecule?
The solubility kinetic was 117 µM (≈ 59.6 µg/mL).
